According to publication PMC5548007 (European journal of medicinal chemistry, 2017):
Like-named read-outs stand apart in the source and are kept apart here. One block for each compound: values may come before it.

Experiments:
[1] = tested on: rats; assay: Acute in vivo toxicity in rats; conditions: oral 10 mg/kg
How it was run: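 Male Sprague-Dawley rats (250–300 g), n = 4, dosed once by oral gavage at 10 mg/kg in 5% DMSO / 40% PEG 400 / 55% saline. Dosing was part of a pharmacokinetic study, with tail-vein blood drawn at 1, 3, 6 and 24 h. Time to death after oral dosing was recorded in hours.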

[2] = tested on: three human prostate cancer cell lines; assay: Anti-proliferative potency across three prostate cancer cell lines; format: cell-based; conditions: read-out: IC50 range in three prostate cancer cell lines
How it was run: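 Human prostate cancer cells were grown at 37 °C in 5% CO2: PC-3 and LNCaP in RPMI-1640, DU-145 in EMEM, each with 10% FBS and 1% penicillin/streptomycin. Cells were seeded at 3,200/well and exposed to test compound for 3 days, with DMSO as vehicle control. WST-1 reagent was added for 3 h at 37 °C and absorbance read at 430 nm. IC50 came from linear inhibition over ≥5 doses, averaged over triplicates.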

[3] = tested on: PC-3 cells; assay: WST-1 cell proliferation assay, PC-3; format: cell-based; conditions: Homo sapiens, PC-3, 72 h, read-out: IC50 PC-3
How it was run: (§1)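 PC-3 and LNCaP cells grown in RPMI-1640, DU145 in EMEM, each with 10% FBS and 1% penicillin/streptomycin at 37 °C, 5% CO2. Cells seeded at 3,200/well, then exposed 3 days to at least five doses of test compound, with DMSO as vehicle control. WST-1 reagent added for 3 h at 37 °C, absorbance read at 430 nm. IC50 taken from linear inhibition plot; mean ± SD of triplicates.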

[4] = tested on: DU145 cells; assay: WST-1 cell proliferation assay, DU145; format: cell-based; conditions: Homo sapiens, DU-145, 72 h, read-out: IC50 DU145
How it was run: as §1

[5] = tested on: LNCaP cells; assay: WST-1 cell proliferation assay, LNCaP; format: cell-based; conditions: Homo sapiens, 72 h, read-out: IC50 LNCaP
How it was run: as §1

[6] = mice, single oral dose 1 mg/kg; cited from earlier work
[7] = tested on: PC-3 cells; conditions: cited from earlier work
[8] = tested on: PC-3 cells; assay: Cell cycle analysis by flow cytometry with propidium iodide staining; format: cell-based, human; conditions: for Cell cycle phase of arrest: PC-3, 28 at 5 μM, 46 at 4 μM
How it was run: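 PC-3 cells were seeded at 200,000/well and allowed to attach for 3 h. They were treated with test compound at 4 or 5 μM, or DMSO vehicle, at 37 °C and harvested at 16 or 24 h, including floating cells. Cells were fixed in cold 80% ethanol for 30 min at 4 °C and RNase-treated for 30 min at 37 °C. Staining used propidium iodide (50 μg/mL stock) for 30 min, and DNA content was read by flow cytometry within 0.5–1 h.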

[9] = Oral pharmacokinetic study in Sprague-Dawley rats; format: in vivo, rat; conditions: single oral dose 10 mg/kg
How it was run: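 Male Sprague-Dawley rats (250–300 g, n = 4) received a single 10 mg/kg oral gavage in 5% DMSO/40% PEG 400/55% saline. Tail-vein blood was taken into EDTA at 1, 3, 6 and 24 h, and plasma was stored at −80 °C. Plasma was extracted with chloroform/methanol (2:1) using a 13C2,15N-tamoxifen internal standard. Quantitation was by UPLC–triple-quadrupole MS/MS with a water/acetonitrile 0.05% formic acid gradient.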

[10] = Metabolic profiling by liver microsome incubation; format: in vitro ADME, human; conditions: 37 °C, 60 min, NADPH; mono-hydroxylation products by HRMS
How it was run: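 Pooled human liver microsomes in potassium phosphate buffer (pH 7.4) with NADPH solutions A and B were preincubated for 5 min at 37 °C. Test compound was added from a 10 mM stock and incubated for 60 min at 37 °C. Methanol stopped the reaction, and samples were centrifuged at 10,000 × g for 4 min at 4 °C. Supernatant was analysed by UHPLC with high-resolution mass spectrometry.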

Structure (SMILES): CC(C)n1c(/C=C/C(=O)/C=C/c2ccccn2)nc2ccccc21 [Compd 58, (1E,4E)-1-(1-Isopropyl-1H-benzo[d]imidazol-2-yl)-5-(pyridin-2-yl)penta-1,4-dien-3-one]
Time to death after oral dosing [1]: ~72 h
IC50 [2]: 0.03 to 0.12 µM

IC50 [3]: 25.4 ± 2.15 µM
IC50 [4]: 26.2 ± 0.65 µM
IC50 [5]: 13.6 ± 2.69 µM
Structure (SMILES): COc1cc(/C=C/C(=O)CC(=O)/C=C/c2ccc(O)c(OC)c2)ccc1O [Curcumin]
Area under curve (AUC) [6]: 2.85 ng·h/mL
Cell cycle phase of arrest [7]: G1/S phase

Structure (SMILES): CCCn1ccnc1/C=C/C(=O)/C=C/c1nc2ccccc2n1CCC [Compd 46, (1E,4E)-1-(1-Propyl-1H-benzo[d]imidazole-2-yl)-5-(1-propyl-1H-imidazole-2-yl)penta-1,4-dien-3-one]
Time to death after oral dosing [1]: about 48 hours
Cell cycle phase of arrest [8]: cell cycle arrest at the G0/G1 phase

Structure (SMILES): CCC(C)n1ccnc1/C=C/C(=O)/C=C/c1sc(C)nc1C(F)(F)F (stereo not drawn) [Compd 28, (1E,4E)-1-(1-(sec-Butyl)-1H-imidazol-2-yl)-5-(2-methyl-4-(trifluoromethyl)thiazol-5-yl)penta-1,4-dien-3-one]
Peak plasma concentration in molar units [9]: 5.27 µM
Acute in vivo toxicity (tolerability) [1]: without observed toxicity
Lower cell population at G2 phase vs control, 16 h ([8]; 5 μM, 16 h): 10%
Higher cell population at G0/G1 phase vs control, 24 h ([8]; 5 μM, 24 h): 4%
Lower cell population at G2 phase vs control, 24 h ([8]; 5 μM, 24 h): 3%
Cell cycle phase of arrest [8]: cell cycle arrest at the G0/G1 phase
Major metabolic products detected after microsomal incubation [10]: three major metabolic products

Structure (SMILES): CCn1c(/C=C/C(=O)/C=C/c2sc(C)nc2C(F)(F)F)nc2ccccc21 [Compd 49, (1E,4E)-1-(1-Ethyl-1H-benzo[d]imidazol-2-yl)-5-(2-methyl-4-(trifluoromethyl)thiazol-5-yl)penta-1,4-dien-3-one]
Acute in vivo toxicity (tolerability) [1]: without observed toxicity
Major metabolic products detected after microsomal incubation [10]: two major metabolic products
